Here are results for one compound from ChEMBL document CHEMBL3860048 (J Med Chem, 2016).

Active and inactive are the calls of the source. The calls are words filed in the database; no cut-off is given here.

Series [1] is described as follows: MRT in Sprague-Dawley rat plasma at 1 mg/kg, sc by LC/MS analysis. Format: ADME, organism-based. The procedure, abridged:
(§1)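 Single subcutaneous 1 mg/kg dose to SD rats (n=3 per group). Plasma drawn at 5, 10, 15, 30 min and 1, 2, 4, 8, 24 h. Proteins removed with 0.2% formic acid/methanol (1:4, v/v) plus acetonitrile, centrifuged, supernatant diluted in 0.4% aqueous formic acid, then measured by LC/MS. Noncompartmental analysis per rat, mean ± SD.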

Series [2] is described as follows: Volume of distribution in steady state in Sprague-Dawley rat plasma at 1 mg/kg, iv up to 24 hrs by LC/MS analysis. The series is classed as ADME, organism-based. The conditions noted are these: read-out: Vdss. The procedure, abridged:
(§2)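 Single intravenous 1 mg/kg bolus to SD rats (n=3 per group). Blood sampled at 5, 10, 15, 30 min and 1, 2, 4, 8, 24 h. Plasma deproteinized with 0.2% formic acid/methanol (1:4, v/v) plus acetonitrile, spun 15,000 rpm for 5 min, supernatant treated with 0.4% aqueous formic acid and spun again, then quantified by LC/MS. Noncompartmental parameters per rat, reported as mean ± SD.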

In series [3] the test system is Rattus norvegicus. In words: Inhibition of testosterone levels in Crl:CD(SD) rat plasma assessed as plasma testosterone level <0.04 ng/ml at 30 pmol/hr, sc administered as continuous dosing through alzet osmotic pump for 4 weeks by radio-immunoassay. The series is classed as functional, organism-based. The procedure, abridged: (§3)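 Peptide dissolved in 50% DMSO at 3, 10, 30 or 100 µM, loaded into ALZET osmotic pumps for 3 to 100 pmol/h. Pumps implanted sc in 5 Crl:CD(SD) male rats. Plasma testosterone measured by RIA after 1 or 4 weeks. Values below the 0.04 ng/mL detection limit were treated as 0.04. Count of rats below the limit.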

Series [4] has as its system Rattus norvegicus. In words: Inhibition of testosterone levels in Crl:CD(SD) rat plasma assessed as plasma testosterone level <0.04 ng/ml at 3 pmol/hr, sc administered as continuous dosing through alzet osmotic pump for 1 week by radio-immunoassay. Format: functional, organism-based. The procedure, abridged:
as §3

Series [5] relates to Rattus norvegicus. In words: Inhibition of testosterone levels in CD(SD) rat assessed as plasma testosterone level <0.04 ng/ml at 0.01 nmol/hr, sc administered continuously for 6 days through alzet osmotic pump measured after 6 days by radio-immunoassay. The series is classed as functional, organism-based.
Series [6] can be described thus: Tmax in Sprague-Dawley rat plasma at 1 mg/kg, sc by LC/MS analysis. The series is classed as ADME, organism-based. In outline: as §1
Series [7] in a line: AUC (0 to 24 hrs) in Sprague-Dawley rat plasma at 1 mg/kg, sc by LC/MS analysis. Also noted: dose 1 mg/kg, time < 24 hr, route subcutaneous. The series is classed as ADME, organism-based. In outline:
as §1

The nature of series [8]: Conformational changes of the compound in distilled water assessed as decrease in beta-sheet content at 0.1 mg/ml by preliminary circular dichroism analysis. Also on record: scale not given: the % may be the effect or the level left. In general terms: Circular dichroism is the unequal absorption of left and right circularly polarised light.
In series [9] the test system is Rattus norvegicus. In words: Inhibition of testosterone levels in Crl:CD(SD) rat plasma assessed as plasma testosterone level <0.04 ng/ml at 30 pmol/hr, sc administered as continuous dosing through alzet osmotic pump for 1 week by radio-immunoassay. The series is classed as functional, organism-based. The procedure, abridged:
as §3

Series [10] can be described thus: Cmax in Sprague-Dawley rat plasma at 1 mg/kg, sc by LC/MS analysis. The series is classed as ADME, organism-based. Also noted: dose 1 mg/kg, route subcutaneous. In outline:
as §1

Series [11] is described as follows: Plasma concentration in Sprague-Dawley rat at 1 mg/kg, iv after 5 mins by LC/MS analysis. The series is classed as ADME, organism-based. The procedure, abridged: as §2
Series [12] has as its target KiSS-1 receptor (Homo sapiens, UniProt Q969F8). In words: Agonist activity at human KISS1R expressed in CHO/dhfr cells assessed as increase in intracellular Ca2+ levels measured for 180 secs by Fluo 3-AM dye based FLIPR assay. Format: functional, cell-based. In outline:
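CHO cells expressing human KISS1R; FLIPR recording of ligand-induced [Ca2+]i rise over time. Maximum response taken and expressed as percent of the response to a maximal concentration of metastin(45-54). EC50 = concentration giving half-maximal mobilization, from nonlinear regression of smoothed data. Reported as ratio to the metastin(45-54) EC50.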

Series [13] can be described thus: Inhibition of testosterone levels in sc dosed Crl:CD(SD) rat plasma assessed as compound dosing causing plasma testosterone level <0.04 ng/ml in all tested animals administered as continuous dosing through alzet osmotic pump for 1 to 4 weeks by radio-immunoassay. The series is classed as functional.
Series [14] concerns the target KiSS-1 receptor (Rattus norvegicus, UniProt Q924U1). In words: Agonist activity at rat KISS1R expressed in CHO/dhfr cells assessed as increase in intracellular Ca2+ levels measured for 180 secs by Fluo 3-AM dye based FLIPR assay. The series is classed as functional, cell-based.
A short description of series [15]: Solubility of the compound in water at 20 mg/ml. Format: physicochemical. The conditions noted are these: buffer.
Series [16] in a line: MRT in Sprague-Dawley rat plasma at 1 mg/kg, iv by LC/MS analysis. Format: ADME, organism-based. The procedure, abridged:
as §2

Series [17] is described as follows: Bioavailability in Sprague-Dawley rat plasma at 1 mg/kg, sc up to 24 hrs by LC/MS analysis. The series is classed as ADME, organism-based. The procedure, abridged: as §1
Series [18] deals with Rattus norvegicus. In words: Inhibition of testosterone levels in Crl:CD(SD) rat plasma assessed as plasma testosterone level <0.04 ng/ml at 10 pmol/hr, sc administered as continuous dosing through alzet osmotic pump for 1 week by radio-immunoassay. The series is classed as functional, organism-based. The procedure, abridged: as §3
A short description of series [19]: Solubility of the compound in water up to 500 mg/ml. Format: physicochemical. The conditions noted are these: buffer.
Series [20] in a line: AUC (0 to 24 hrs) in Sprague-Dawley rat plasma at 1 mg/kg, iv up to 24 hrs by LC/MS analysis. Format: ADME, organism-based. Also on record: dose 1 mg/kg, time < 24 hr, route intravenous. In outline:
as §2

Series [21] in a line: Total clearance in Sprague-Dawley rat plasma at 1 mg/kg, iv up to 24 hrs by LC/MS analysis. The series is classed as ADME, organism-based. The procedure, abridged:
as §2

Sequence of KiSS-1 receptor (Homo sapiens, UniProt Q969F8) (Q969F8 whole entry): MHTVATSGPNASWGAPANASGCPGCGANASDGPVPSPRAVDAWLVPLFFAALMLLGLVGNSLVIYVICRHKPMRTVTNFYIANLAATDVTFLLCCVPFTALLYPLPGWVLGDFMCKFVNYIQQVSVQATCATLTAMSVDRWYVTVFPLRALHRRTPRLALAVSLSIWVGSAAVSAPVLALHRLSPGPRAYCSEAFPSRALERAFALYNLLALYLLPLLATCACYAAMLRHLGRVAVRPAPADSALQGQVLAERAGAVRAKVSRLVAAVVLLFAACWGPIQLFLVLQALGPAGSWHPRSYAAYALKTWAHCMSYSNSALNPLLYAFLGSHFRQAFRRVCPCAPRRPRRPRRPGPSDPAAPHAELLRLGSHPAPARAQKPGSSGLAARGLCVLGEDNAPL
Sequence of KiSS-1 receptor (Rattus norvegicus, UniProt Q924U1) (Q924U1 whole entry): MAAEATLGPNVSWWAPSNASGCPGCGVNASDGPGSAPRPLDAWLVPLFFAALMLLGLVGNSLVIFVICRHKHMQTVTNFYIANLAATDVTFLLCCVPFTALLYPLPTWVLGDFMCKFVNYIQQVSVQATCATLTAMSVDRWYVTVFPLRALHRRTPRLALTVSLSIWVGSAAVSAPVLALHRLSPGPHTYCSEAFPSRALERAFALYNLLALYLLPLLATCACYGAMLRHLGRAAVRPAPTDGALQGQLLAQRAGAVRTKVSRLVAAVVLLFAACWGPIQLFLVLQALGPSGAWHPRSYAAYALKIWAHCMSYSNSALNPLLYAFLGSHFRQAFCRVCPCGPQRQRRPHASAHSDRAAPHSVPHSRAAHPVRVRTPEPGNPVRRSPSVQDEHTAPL

Turning to `CNC(=N)NCCC[C@H](NC(=O)[C@H](CC(C)C)NC(=O)NNC(=O)[C@H](Cc1ccccc1)NC(=O)[C@@H](NC(=O)[C@H](CC(N)=O)NC(=O)[C@@H]1C[C@@H](O)CN1C(=O)[C@@H](Cc1ccc(O)cc1)NC(C)=O)[C@@H](C)O)C(=O)N[C@@H](Cc1c[nH]c2ccccc12)C(N)=O` [TAK-448], the MRT in [1] amounted to 72.6 min; in [16], 37.2 min. Moreover, the Vd in series [2] worked out at 0.403 L/kg. Moreover, the inhibition entry in the series on Rattus norvegicus [3], with Rattus norvegicus [4], in the series with Rattus norvegicus [5], in the series on Rattus norvegicus [9] and in the series with Rattus norvegicus [18] was “Active” each time. For the same compound, the time to peak (Tmax) in series [6] came out at 19.8 min. Also, the AUC(0-t) at 24 h in series [7] was 679 ng·h/mL; in [20], 1550 ng·h/mL. The Activity in series [8] worked out at 21.9%. Further, the peak concentration (Cmax) in series [10] came to 342 ng/mL. In addition, in series [11], the concentration at 5 min came to 2850 ng/mL. In addition, the EC50 was determined as 5.2 nM on KiSS-1 receptor [12] and 36 nM on KiSS-1 receptor [14]. For the same compound, the MED in series [13] came to 30 pmol/h. Besides, the solubility result in series [15] and in series [19] was “Soluble” throughout. This compound also registered a bioavailability in [17] of 43.9%. The clearance in series [21] is 10.8 mL/min/kg.

One may read the MRT as a mean duration of stay, worked out from the concentration-time curve. By Tmax is commonly meant the time from dosing to the highest level. The term AUC(0-t) denotes exposure summed from dosing to a finite time, without extrapolation to infinity. Usually Cmax stands for the maximum level reached in the sampled fluid or tissue. As a reminder, the EC50 is the midpoint of the concentration-response curve. In general, bioavailability refers to dose-corrected exposure relative to a reference, in per cent. A word on the clearance: it is a measure of how efficiently the substance is removed, as volume per time.
